From ChEMBL document CHEMBL1128458, “Synthesis and anticonvulsant activity of enaminones. 3. Investigations on 4'-, 3'-, and 2'-substituted and polysubstituted anilino compounds, sodium channel binding studies, and toxicity evaluations” (J Med Chem, 1995)
Active and inactive are the calls of the source. The calls are words filed in the database; no cut-off is given here.

Legend:
Mus musculus [1] = test: Anticonvulsant activity; 3 indicates no activity at doses up to and including 300 mg/kg in mice.; format: functional
Summary of the method: (§1)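 Phase I screen in CF1 mice: compound suspended in 0.5% aqueous methylcellulose, given ip at 30, 100 and 300 mg/kg; MES, scMet and rotorod toxicity read at 30 min and 4 h. Class 1 = activity at 100 mg/kg or less; 2 = activity above 100 mg/kg; 3 = none up to 300 mg/kg.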

Mus musculus [2] = test: Effective dose for anticonvulsant activity determined in mice using subcutaneous Met test procedure. (Phase II); format: functional; details: sc
Rattus norvegicus [3] = test: Change in kidney weight on day 2 in male rats after ip administration of 100 mg/kg; expressed as kidney weight (g/100 g of body weight); format: functional; details: route intraperitoneal
Summary of the method: (§2)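 Male Fischer 344 rats (200-245 g), four per group, housed singly in metabolism cages; day 0 control values taken, then a single ip dose of 100 mg/kg or vehicle (25% DMSO in corn oil). Pair-fed controls. Urine volume measured at 24 h intervals. At 48 h, under ether, blood drawn from the dorsal aorta; plasma assayed for ALT/GPT and BUN; kidney and liver weighed. Means ± SE.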

Rattus norvegicus [4] = test: Change in liver weight determined in male rats on day 2 after ip administration of 100 mg/kg; expressed as liver weight (g/100 g of body weight); format: functional; details: route intraperitoneal; summary of the method: as §2
Rattus norvegicus [5] = test: Change in the blood urea nitrogen concentration on day 0 determined in male rats after ip administration of 100 mg/kg; Expressed as blood urea nitrogen concentration (mg %); format: functional; details: route intraperitoneal; summary of the method: as §2
Rattus norvegicus [6] = test: Change in the blood urea nitrogen concentration on day 2 determined in male rats after ip administration of 100 mg/kg; Expressed as blood urea nitrogen concentration (mg %); format: functional; details: route intraperitoneal; summary of the method: as §2
Rattus norvegicus [7] = test: ALT/GPT activity in male rats on day 2 after ip administration of 100 mg/kg.; format: functional; details: route intraperitoneal; summary of the method: as §2
Rattus norvegicus [8] = species on record: Rattus norvegicus; test: Effective dose for anticonvulsant activity determined in rats using MES test procedure. (Phase VIA); format: functional
Summary of the method: (§3)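 Phase VIA oral dosing in male Sprague–Dawley rats; MES and scMet ED50 and TD50 in mg/kg, each read at the time of peak effect; range in parentheses.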

Rattus norvegicus [9] = test: Effective dose for anticonvulsant activity determined in rats using subcutaneous Met test procedure. (Phase VIA); format: functional; details: sc; summary of the method: as §3
Rattus norvegicus [10] = test: Urine volume collected for biochemical tests after an ip dose of 100 mg/kg at 0 day in male rats.; format: functional; details: route intraperitoneal; summary of the method: as §2
Rattus norvegicus [11] = test: Urine volume collected for biochemical tests after an ip dose of 100 mg/kg at day 1 in male rats.; format: functional; details: route intraperitoneal; summary of the method: as §2
[12] = Toxic dose determined in mice using MES test procedure. (Phase II); format: toxicity; details: mouse, in vivo
[13] = Toxic dose determined in rats using MES test procedure. (Phase VIA); format: toxicity; details: rat, in vivo; summary of the method: as §3
[14] = target: Sodium channel alpha subunits; brain (Types I, II, III) (Rattus norvegicus, UniProt P04775+P04774+P08104); test: Inhibition of [3H]BTX-B binding to neurotoxin site 2 of sodium channel of rat cerebral cortex synaptoneurosomes; format: tissue-based
Summary of the method: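 Synaptoneurosomes from rat cerebral cortex were incubated with [3H]BTX-B (2.0 nM final) in HEPES, pH 7.4 at 25 °C, with 130 mM choline chloride, at 37 °C for 45 min. Reactions were stopped by rapid vacuum filtration onto glass fibre filters, and bound radioactivity was compared with control. IC50 was read from log concentration (10–800 µM) versus percent specific binding.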

Rattus norvegicus [15] = test: Urine volume collected for biochemical tests after an ip dose of 100 mg/kg at day 2 in male rats.; format: functional; details: route intraperitoneal; summary of the method: as §2
Mus musculus [16] = test: Anticonvulsant activity was determined; 2 indicates at doses greater than 100 mg/kg in mice; format: functional; summary of the method: as §1
Rattus norvegicus [17] = test: Anticonvulsant activity was determined; 2 indicates at doses greater than 100 mg/kg in rat; format: functional
Mus musculus [18] = test: Anticonvulsant activity was determined in mice; 1 indicates 100 mg/kg or less; format: functional; summary of the method: as §1
Rattus norvegicus [19] = test: Anticonvulsant activity determined in rats at an oral dose of 50 mg/kg of phase VIA trials; active; format: functional
Rattus norvegicus [20] = test: Anticonvulsant activity was determined; 3 indicates no activity at doses up to and including 300 mg/kg in rat; format: functional
Rattus norvegicus [21] = test: Anticonvulsant activity was determined in rat; 1 indicates 100 mg/kg or less; format: functional
Mus musculus [22] = species on record: Mus musculus; test: Effective dose for anticonvulsant activity determined in mice using MES test procedure. (Phase II); format: functional
Mus musculus [23] = test: Effective dose for anticonvulsant activity determined in mice using subcutaneous Met test procedure. (Phase II); Potentiates; format: functional, organism-based
Rattus norvegicus [24] = test: Effective dose for anticonvulsant activity determined in rats using subcutaneous Met test procedure. (Phase VIA); No protection; format: functional, organism-based
Mus musculus [25] = test: Effective dose for anticonvulsant activity determined in mice using subcutaneous Met test procedure. (Phase II); No protection; format: functional, organism-based
Rattus norvegicus [26] = species on record: Rattus norvegicus; test: Effective dose for anticonvulsant activity determined in rats using MES test procedure. (Phase VIA, parentheses value indicate 95% confidence limits); format: functional; summary of the method: as §3
[27] = Toxic dose determined in rats using MES test procedure. (Phase VIA, parentheses value indicate 95% confidence limits); format: toxicity, organism-based; details: rat, in vivo; summary of the method: as §3
Rattus norvegicus [28] = species on record: Rattus norvegicus; test: Protective index measured as the […].; format: functional

COC(=O)[C@@H]1C(=O)C=C(Nc2c(Cl)cccc2Cl)C[C@H]1C
Anticonvulsant activity (Mus musculus [1]): 3

CCOC(=O)[C@@H]1C(=O)C=C(Nc2c(Cl)cccc2Cl)C[C@H]1C
Anticonvulsant activity (Mus musculus [1]): 3

COC(=O)[C@@H]1C(=O)C=C(Nc2ccc(Cl)cc2)C[C@H]1C
ED50 (Mus musculus [2]): > 254 mg/kg | Activity (Rattus norvegicus [3]): 0.35 | Activity (Rattus norvegicus [4]): 4.16 | Activity (Rattus norvegicus [5]): 14% | Activity (Rattus norvegicus [6]): 14% | ALT/GPT (Rattus norvegicus [7]): 25 U/L | ED50 (Rattus norvegicus [8]): 5.8 mg/kg | ED50 (Rattus norvegicus [9]): > 190 mg/kg | Urine volume (Rattus norvegicus [10]): 13.8 mL | Urine volume (Rattus norvegicus [11]): 9.6 mL | TD50 [12]: 255 mg/kg | TD50 [13]: > 380 mg/kg | IC50 [14]: 489 µM | Urine volume (Rattus norvegicus [15]): 10.2 mL

COC(=O)[C@@H]1C(=O)C=C(NNc2ccccc2)C[C@H]1C
Anticonvulsant activity (Mus musculus [16]): 2 | Anticonvulsant activity (Rattus norvegicus [17]): 2

COC(=O)[C@@H]1C(=O)C=C(Nc2ccccc2OC)C[C@H]1C
Anticonvulsant activity (Mus musculus [1]): 3

COC(=O)[C@@H]1C(=O)C=C(Nc2ccc(OC)c(Cl)c2)C[C@H]1C
Anticonvulsant activity (Mus musculus [1]): 3

CCC1(c2ccccc2)C(=O)NC(=O)NC1=O [PHENOBARBITAL]
IC50 [14]: 2.5 µM

COC(=O)[C@@H]1C(=O)C=C(Nc2ccccc2F)C[C@H]1C
Anticonvulsant activity (Mus musculus [16]): 2

COC(=O)[C@@H]1C(=O)C=C(Nc2ccccc2[N+](=O)[O-])C[C@H]1C
Anticonvulsant activity (Mus musculus [16]): 2

CCOC(=O)[C@@H]1C(=O)C=C(Nc2cc(C)ccc2OC)C[C@H]1C
Anticonvulsant activity (Mus musculus [18]): 1

CCOC(=O)[C@@H]1C(=O)C=C(Nc2ccc(Cl)c(Cl)c2)C[C@H]1C
Anticonvulsant activity (Mus musculus [16]): 2

COC(=O)[C@@H]1C(=O)C=C(Nc2cc(Cl)c(Cl)cc2Cl)C[C@H]1C
Anticonvulsant activity (Mus musculus [18]): 1

CCOC(=O)[C@@H]1C(=O)C=C(Nc2ccc(Cl)c(Cl)c2Cl)C[C@H]1C
Anticonvulsant activity (Mus musculus [16]): 2

COC(=O)[C@@H]1C(=O)C=C(Nc2ccccc2I)C[C@H]1C
Anticonvulsant activity (Mus musculus [18]): 1

CCOC(=O)[C@@H]1C(=O)C=C(Nc2ccccc2N)C[C@H]1C
Anticonvulsant activity (Mus musculus [1]): 3

COC(=O)[C@@H]1C(=O)C=C(Nc2ccc(Cl)cn2)C[C@H]1C
Anticonvulsant activity (Mus musculus [18]): 1 | Anticonvulsant activity (Rattus norvegicus [19]): 1

COC(=O)[C@@H]1C(=O)C=C(Nc2ccc(Cl)c(Cl)c2)C[C@H]1C
Anticonvulsant activity (Mus musculus [18]): 1

CCOC(=O)[C@@H]1C(=O)C=C(Nc2ccccc2Cl)C[C@H]1C
Anticonvulsant activity (Mus musculus [1]): 3

COC(=O)[C@@H]1C(=O)C=C(Nc2ccccc2O)C[C@H]1C
Anticonvulsant activity (Mus musculus [1]): 3

COC(=O)[C@@H]1C(=O)C=C(Nc2ccccc2Br)C[C@H]1C
Anticonvulsant activity (Mus musculus [1]): 3

COC(=O)[C@@H]1C(=O)C=C(NC2CCCCC2)C[C@H]1C
Anticonvulsant activity (Mus musculus [1]): 3 | Anticonvulsant activity (Rattus norvegicus [20]): 3

CN1C(=O)CN=C(c2ccccc2)c2cc(Cl)ccc21 [DIAZEPAM]
IC50 [14]: 152 µM

CCOC(=O)[C@@H]1C(=O)C=C(NC2CCCCC2)C[C@H]1C
Anticonvulsant activity (Mus musculus [18]): 1 | Anticonvulsant activity (Rattus norvegicus [21]): 1

COC(=O)[C@@H]1C(=O)C=C(Nc2cc(OC)ccc2Cl)C[C@H]1C
Anticonvulsant activity (Mus musculus [16]): 2

CCOC(=O)[C@@H]1C(=O)C=C(Nc2cc(Cl)ccc2Cl)C[C@H]1C
Anticonvulsant activity (Mus musculus [1]): 3

COC(=O)[C@@H]1C(=O)C=C(Nc2ccc(Cl)c(Cl)c2Cl)C[C@H]1C
Anticonvulsant activity (Mus musculus [1]): 3

CCOC(=O)[C@@H]1C(=O)C=C(Nc2cc(Cl)c(Cl)c(Cl)c2)C[C@H]1C
Anticonvulsant activity (Mus musculus [16]): 2

CCOC(=O)[C@@H]1C(=O)C=C(Nc2ccc(OC)c(Cl)c2)C[C@H]1C
Anticonvulsant activity (Mus musculus [1]): 3

COC(=O)[C@@H]1C(=O)C=C(Nc2ccccc2C#N)C[C@H]1C
Anticonvulsant activity (Mus musculus [16]): 2

CCc1ccccc1NC1=CC(=O)[C@@H](C(=O)OC)[C@H](C)C1
Anticonvulsant activity (Mus musculus [18]): 1

COC(=O)[C@@H]1C(=O)C=C(Nc2ccccc2C)C[C@H]1C
Anticonvulsant activity (Mus musculus [1]): 3

COC(=O)[C@@H]1C(=O)C=C(Nc2ccccc2S(N)(=O)=O)C[C@H]1C
Anticonvulsant activity (Mus musculus [1]): 3

CCOC(=O)[C@@H]1C(=O)C=C(Nc2cc(Cl)cc(Cl)c2)C[C@H]1C
Anticonvulsant activity (Mus musculus [1]): 3

COC(=O)[C@@H]1C(=O)C=C(Nc2ccc(Cl)cc2Cl)C[C@H]1C
Anticonvulsant activity (Mus musculus [18]): 1

COC(=O)[C@@H]1C(=O)C=C(Nc2cc(C)ccc2OC)C[C@H]1C
Anticonvulsant activity (Mus musculus [16]): 2

CCOC(=O)[C@@H]1C(=O)C=C(Nc2cc(Cl)c(Cl)cc2Cl)C[C@H]1C
Anticonvulsant activity (Mus musculus [1]): 3

NC(=O)N1c2ccccc2C=Cc2ccccc21 [CARBAMAZEPINE]
ED50 (Mus musculus [22]): 8.8 mg/kg | ED50 (Mus musculus [23]): Convulsant | ED50 (Rattus norvegicus [8]): 8.5 mg/kg | ED50 (Rattus norvegicus [24]): inactive

COC(=O)[C@@H]1C(=O)C=C(Nc2ccccc2C(F)(F)F)C[C@H]1C
Anticonvulsant activity (Mus musculus [16]): 2

COC(=O)[C@@H]1C(=O)C=C(Nc2cc(Cl)ccc2Cl)C[C@H]1C
Anticonvulsant activity (Mus musculus [18]): 1

COC(=O)[C@@H]1C(=O)C=C(Nc2ccc(OC(F)(F)F)cc2)C[C@H]1C
ED50 (Mus musculus [22]): 22.4 mg/kg | ED50 (Mus musculus [2]): 114 mg/kg | ED50 (Rattus norvegicus [8]): 9.3 mg/kg | ED50 (Rattus norvegicus [9]): > 79 mg/kg | TD50 [12]: 122 mg/kg | TD50 [13]: > 158 mg/kg | IC50 [14]: 170 µM

O=C1NC(=O)C(c2ccccc2)(c2ccccc2)N1
ED50 (Mus musculus [25]): inactive | ED50 (Rattus norvegicus [24]): inactive

COC(=O)[C@@H]1C(=O)C=C(Nc2cc(Cl)cc(Cl)c2)C[C@H]1C
Anticonvulsant activity (Mus musculus [1]): 3

CCOC(=O)[C@@H]1C(=O)C=C(NNc2ccccc2)C[C@H]1C
Anticonvulsant activity (Mus musculus [1]): 3 | Anticonvulsant activity (Rattus norvegicus [20]): 3

CCOC(=O)[C@@H]1C(=O)C=C(Nc2ccc(Cl)cc2Cl)C[C@H]1C
Anticonvulsant activity (Mus musculus [18]): 1

Nc1nnc(-c2cccc(Cl)c2Cl)c(N)n1 [LAMOTRIGINE]
ED50 (Mus musculus [22]): 2.6 mg/kg | IC50 [14]: 114 µM

CCOC(=O)[C@@H]1C(=O)C=C(Nc2ccc(Cl)cn2)C[C@H]1C
Anticonvulsant activity (Mus musculus [18]): 1 | ED50 (Rattus norvegicus [26]): 12.1 mg/kg | TD50 [27]: > 344 mg/kg | PI (Rattus norvegicus [28]): 28.4 | Anticonvulsant activity (Rattus norvegicus [21]): 1

COC(=O)[C@@H]1C(=O)C=C(Nc2ccccc2Cl)C[C@H]1C
Anticonvulsant activity (Mus musculus [18]): 1
